Screening data (PubChem BioAssay)
M4 ag – CHRM4 agonism in calcium assay. P08173. CHO-K1 hM4/Gqi5, Fluo-8 calcium fluorescence; vehicle 0%, full acetylcholine response 100%. activation, % at 3 µM. actives 0.14% (n = 360,000);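 active = activation above the run mean over all test wells plus 3 SD, cut at about 32% in these data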;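 also: peak over basal fluorescence ratio per well then scaled between controls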
Target sequence (P08173 whole entry, looked up): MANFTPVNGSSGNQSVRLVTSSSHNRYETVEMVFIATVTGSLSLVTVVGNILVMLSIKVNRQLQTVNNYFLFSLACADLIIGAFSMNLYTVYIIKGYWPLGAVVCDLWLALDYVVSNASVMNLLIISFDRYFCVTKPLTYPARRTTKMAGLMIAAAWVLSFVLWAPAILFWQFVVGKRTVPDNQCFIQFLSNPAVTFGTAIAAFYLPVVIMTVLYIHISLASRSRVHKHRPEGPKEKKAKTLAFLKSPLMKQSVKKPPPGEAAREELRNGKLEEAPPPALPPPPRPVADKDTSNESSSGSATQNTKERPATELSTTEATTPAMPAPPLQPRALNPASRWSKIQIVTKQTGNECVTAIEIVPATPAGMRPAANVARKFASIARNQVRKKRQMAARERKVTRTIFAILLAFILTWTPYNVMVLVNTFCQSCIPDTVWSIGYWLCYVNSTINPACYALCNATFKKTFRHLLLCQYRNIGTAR
CHRM5 PAM – positive allosteric modulators of human muscarinic M5 receptor; P08912; CHO-K1 hM5, Fluo-8 calcium, ACh EC20 PAM; 0% = ACh EC20, 100% = ACh EC100; activation, % at 3 µM; actives 0.3% (n = 360,000); AID 624038;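 active = activation above the run cutoff, the mean activation of all test compounds plus 3 SD, cut at about 18% in these data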
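Assay system: CHO-K1 hM5 cells / Incubation: Fluo-8 loading 80 min at 37 °C plus 30 min room temperature / Technique: Fluo-8 calcium dye fluorescence, kinetic read / Repeats: single replicate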
M5 antag – antagonists of human muscarinic M5 receptor (CHRM5). CHO-hM5 cells, Fluo-8 calcium fluorescence, ACh EC80. inhibition, % at 3 µM. actives 0.59% (n = 360,000). AID 624040;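 active = inhibition above a per-plate cutoff, the mean of that plate's test compounds plus 3 SD, cut at about 27% in these data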
CHRM4 PAM – positive allosteric modulators of human muscarinic M4 receptor; P08173; CHO-K1 hM4/Gqi5, Fluo-8 calcium fluorescence, ACh EC20; 0% = ACh EC20, 100% = maximal ACh; activation, % at 3 µM; actives 0.4% (n = 360,000);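 active = activation above its plate's cutoff, the mean activation of sample wells plus 3 SD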
CHRM4 antagonist – blocks acetylcholine activation of human M4 receptor; P08173; CHO-hM4 cells, ACh EC80, Fluo-8 calcium fluorescence; inhibition, % at 3 µM; actives 0.73% (n = 360,000); AID 624125;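 active = inhibition above its plate's cutoff, the mean inhibition of sample wells plus 3 SD, cut at about 27% in these data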
CHRM5 agonist – agonists of human muscarinic M5 receptor (CHRM5); CHO-K1 hM5 cells, Fluo-8 calcium fluorescence; 0% DMSO wells, 100% maximal acetylcholine response; activation, % at 3 µM; actives 0.19% (n = 360,000); AID 624037;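 active = activation above the run's mean over test compounds plus 3 SD, cut at about 23% in these data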;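 also: signal is peak over basal fluorescence ratio across the kinetic read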
Hits are given with their value; - = inactive. Only some compounds are listed: those with a hit (about 1.8% of all), similar ones and a draw of the others.

SMILES	M4 ag	CHRM5 PAM	M5 antag	CHRM4 PAM	CHRM4 antagonist	CHRM5 agonist
C#CCOC(=O)CCCC(=O)NCCCCCCCC	-	27	-	-	-	-
O=C(Nc1ccccc1-c1ccccc1)C1CCC1	54	-	-	-	-	-
CCOC(=O)C1=C(N)OC2=C(C(=O)CCC2)C1c1ccc2c(c1)OCO2 (configuration not stated)	-	-	-	-	-	-
O=C(COC(=O)c1cc([N+](=O)[O-])ccc1NCCO)Nc1cccc(S(=O)(=O)N2CCCC2)c1	-	-	-	-	34.6	-
CC(OC(=O)Cc1c[nH]c2ccccc12)C(=O)N(C)c1ccccc1 (configuration not stated)	-	-	-	-	-	-
O=C(O)c1ccc(NC(=S)NC(=O)c2cccc(COc3ccccc3)c2)cc1	-	-	-	-	-	-
CC(C(=O)NC(C)(C)C)N(Cc1cccs1)C(=O)CCN1CCc2ccccc21 (configuration not stated)	-	-	-	-	-	-
O=C(c1ccccc1)N(Cc1ccccc1)Cc1ccccc1	-	-	-	-	-	-
CCOC(=O)N1CCN(S(=O)(=O)N2CCCC(C(=O)NCc3ccc(C)cc3)C2)CC1 (configuration not stated)	-	-	-	-	-	-
Cc1noc(C)c1C(=O)Nc1ccc(S(=O)(=O)N2CCCCC2)cc1	-	-	-	16	-	-
O=C(COC(=O)CCCCCN=C1NS(=O)(=O)c2ccccc21)Nc1ccc(Cl)c(Cl)c1	-	-	45	-	-	-
O=C(NC(=S)NCc1cccnc1)c1cc(Br)ccc1Cl	-	22	-	-	-	-
COc1ccccc1Cc1nc(-c2ccncc2)no1	-	-	-	-	-	-
Cc1ccc(N(C(=O)CS(=O)CC(=O)Nc2ccc(F)cc2)C(C(=O)NC2CCCCC2)c2ccco2)cc1 (configuration not stated)	-	-	-	-	-	-
COc1cccc(CN(C)C(=O)c2cc(COc3ccc4ncccc4c3)on2)c1	-	-	40.2	-	33.7	-
COC(=O)c1cc(Cl)nc2ccccc12	-	21	-	-	-	-
CN(Cc1ccon1)C(=O)c1ccc2nc(Cc3cccc(Cl)c3)oc2c1	-	19	-	-	-	-
CC(=O)N1CCN(C(=O)COc2ccc(N(C)S(=O)(=O)c3cccs3)cc2)CC1	-	20	-	-	-	-
CSc1cccc(NC(=S)N(CCN(C)C)C(C)c2ccncc2)c1 (configuration not stated)	-	-	-	-	-	-
O=C(O)c1cccc(N2C(=O)CSC2c2c(F)cccc2Cl)c1 (configuration not stated)	-	-	-	-	-	-
COc1cc(/C=C/C(=O)OC(C)C(=O)Nc2c(C)n(C)n(-c3ccccc3)c2=O)ccc1O (configuration not stated)	-	-	-	-	-	-
CCOC(=O)c1cn(Cc2ccccc2)c2cc(C)nn2c1=O	-	-	-	-	-	-
CN(CC/C=C1/c2ccccc2CSc2ccccc21)CCCO	-	-	44	-	65	-
Cc1cc(C(=O)N2CCC(C)CC2)on1	-	18	-	-	-	-
COc1ccc(NS(=O)(=O)c2ccc(C(=O)N3CCCCCC3)cc2)cc1	-	-	-	-	-	24
SMILES	M4 ag	CHRM5 PAM	M5 antag	CHRM4 PAM	CHRM4 antagonist	CHRM5 agonist
Cc1c(N=Cc2c(O)n(C)c(=O)c3ccccc23)c(=O)n(-c2ccccc2)n1C	-	-	-	-	-	-
O=C(Cc1cccc(NC(=O)C2CCN(C(=O)c3ccccc3)CC2)c1)Nc1cccc(C(=O)N2CCCC2)c1	-	-	-	-	-	-
C/C=C\C(=O)Nc1cccc(C2=NOC3(C2)C[C@@H](C(N)=O)N(C(=O)c2ccc(Cl)cc2)C3)c1 (some centres not stated)	-	19	-	-	-	-
Cc1ccccc1N1Cc2ccccc2C1=O	-	-	-	-	-	-
CC(=O)/C(C(=N)N1CCN(C(c2ccccc2)c2ccccc2)CC1)=C(\C)O	-	-	83	-	91	-
COc1cccc(OCc2cc(C(=O)N3CCN(C4CCCC4)CC3)no2)c1	-	-	29	-	-	-
O=C(NNc1c(Cl)cccc1Cl)c1ccno1	-	-	-	-	-	-
Cc1cc(C)c(C)c(S(=O)(=O)N2CCC(C(=O)N3CC(C)CC(C)C3)CC2)c1C (configuration not stated)	-	-	-	20	-	-
CCOC(=O)CCCCCCCCC(=O)Nc1ccc(-n2[nH]c(=O)cc2C)cc1	-	-	-	-	-	24
CC(Oc1ccc2c(-c3ccccc3)cc(=O)oc2c1)C(=O)N1CCOCC1 (configuration not stated)	-	-	-	-	-	-
Nc1c(C(=O)O)sc2nc(-c3ccccc3)cc(-c3ccc(Cl)cc3)c12	-	-	-	-	-	-
COc1ccc(Nc2c(CC(C)C)nc3nc(C)cc(C)n23)cc1	-	-	-	-	-	-
Cc1ccc(CN2CCN(C/C(Cl)=C/c3ccccc3)CC2CCO)o1 (configuration not stated)	-	-	-	-	-	-
Cc1cc(C)nc(/N=C(\N)Nc2ccc(SC(F)F)cc2)n1	96.1	-	-	-	55.0	34.7
COc1ccc(CNS(=O)(=O)c2ccc3c(c2)N(C(C)=O)CC(C)S3)cc1 (configuration not stated)	-	-	-	-	-	-
OCC1(Cc2ccccc2)CCCN(Cc2ccc(-c3ccco3)cc2)C1 (configuration not stated)	-	-	-	-	-	-
CCC1(c2ccc(F)cc2)NC(=O)N(CC(=O)N2CCc3ccccc32)C1=O (configuration not stated)	-	-	-	-	-	37.9
CC(C)c1ccc(CN2CCC(C)(Oc3ccc(Cl)cc3)C2)cc1 (configuration not stated)	-	-	-	-	-	-
CC(c1ccccc1)N(CCC(c1ccccc1)C1CCOC(C)(C)C1)C(=O)c1ccco1 (configuration not stated)	-	-	30	-	-	-
CCCCN1C(=N)N([C@@H](C)CN2CCC[C@H]2CN2C(N)=NC[C@@H]2Cc2ccccc2)C[C@H]1[C@H](C)CC	-	-	-	-	-	-
CC(C)(C)NC(=O)NC(=O)COC(=O)C1=COCCO1	-	36	-	-	-	-
O=C(CC1C[C@H](C(=O)N2CCOCC2)[C@@]2(CCC3CCCC3)c3[nH]c4ccccc4c3CCN2C1=O)NCCc1ccccn1 (some centres not stated)	-	-	-	-	-	-
O=C(Nc1ccccc1)N(c1ccccc1)C1C=CS(=O)(=O)C1 (configuration not stated)	-	-	-	-	45	-
